# Data from article PMC2659781 (Drug metabolism and disposition: the biological fate of …, 2008).
# Entries after “also recorded” stand apart in the source; their conditions may differ.
# Columns and labels:
# [1] = 1 hour after intraperitoneal 10 mg/kg dose in lecithin; ref Poloyac et al., 2006; cited from earlier work
# [2] = test system: brain cortical 20-HETE tissue concentrations; experiment: Brain cortical 20-HETE tissue concentration after iv HET0016; type: in vivo, rat
# [3] = test system: 20-HETE formation in brain cortical microsomes; experiment: Ex vivo 20-HETE formation in brain cortical microsomes from treated rats; set-up: species or system rat; details: 1 mg/kg iv, one hour after dosing, incubated in the absence of inhibitor
# Procedure, shortened: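 Rats got 1 mg/kg test compound iv or vehicle (n = 6 per group); cortex was taken 1 h post-dose. Microsomes were made by differential centrifugation in pH 7.4 tris/KCl/DTT/EDTA/20% glycerol buffer with PMSF and BHT. 325μg protein was incubated without added inhibitor in 0.12 M potassium phosphate/5mM MgCl2 with 100μM arachidonic acid. NADPH 1mM was added at start and at 30 min; 37°C, 60 min. 20-HETE d6 internal standard, diethyl ether extraction, MS.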
# [4] = ref Nakamura et al., 2003, cited from earlier work
# [5] = Aqueous solubility of HET0016 in ddH2O and 15% HPβCD; type: physicochemical
# [6] = test system: 20-HETE formation in rat brain cortical microsomes; experiment: Inhibition of 20-HETE formation in rat brain cortical microsomes; type: biochemical; details: for 20-HETE formation rate, % of control incubation: HET0016 48.5 nM, 100 μM arachidonic acid
smiles,measurement,setting,value
"CCCCc1ccc(N=CNO)c(C)c1 [HET0016, N-Hydroxy-N′-(4-n-butyl-2-methylphenyl)formamidine]",brain concentration as % of plasma concentration,[1],less than 10%
same,time 20-HETE tissue concentrations remained significantly reduced,[2]; 1 mg/kg iv,60 min
same,time of return of 20-HETE to control levels,[2]; 1 mg/kg iv,≤ 24 h
same,time to reduction of brain 20-HETE after administration,[2]; 1 mg/kg iv,≤ 5 min
same,20-HETE concentration recovery (of control),"[2]; 1 mg/kg iv, 180 minutes",70%
same,20-HETE concentrations in brain tissue of treated animals (chromatograms),[2]; data not shown,near or below the limits of detection
same,rat brain 20-HETE concentration after dosing,"[2]; single iv dose 1 mg/kg, HPβCD formulation, from 289 pmol/g",91 pmol/g
same,ex vivo 20-HETE formation in microsomes of treated animals,[3],persistent inhibition
same,stability,[4]; acidic pH,instability
same,aqueous solubility,[4]; neutral pH,poor aqueous solubility
same,solubility at 48 h,[5]; 15% HPβCD,453 ± 63.3 µg/mL
same,solubility at 48 h,"[5]; distilled, deionized water",34.2 ± 31.2 µg/mL
same,reduction in 20-HETE formation rate,[6]; HET0016 30 nM,~ 70%
same,"20-HETE formation rate, % of control incubation",[6]; with 10 minute pre-incubation,4.92 ± 0.19%
same,"20-HETE formation rate, % of control incubation",[6]; without pre-incubation,4.89 ± 0.46%
same,concentrations of HET0016 required for 20-HETE inhibition in the rat brain,[6]; in vitro,30 to 90 nM
same,need for metabolic activation to inhibit 20-HETE formation,[6]; pre-incubation versus no pre-incubation,does not require metabolic activation
same,mechanism of inhibition of 20-HETE formation,"[6]; rat brain cortical microsomes, 24 nM HET0016, arachidonic acid up to 120 μM",non-competitive inhibitor; also recorded: non-competitive inhibition
